Consider one compound from ChEMBL document CHEMBL2062417, “Biotinylated quercetin as an intrinsic photoaffinity proteomics probe for the identification of quercetin target proteins” (Bioorg Med Chem, 2011).

Test [1] addresses Casein kinase II subunit beta (Homo sapiens) (UniProt P67870). In words: Binding affinity to CK2beta at 150 uM followed by UV irradiation for 30 mins with Wood's glass filtered medium pressure mercury arc light by SDS-PAGE based pull down assay. In short, it runs like this: (§1)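 CK2 (17.5–70 nM) was mixed with 150 μM BioQ in 400 μL 10 mM PBS pH 7.2 with protease inhibitors, with or without 10 mM MgCl2 and 2 μM ATP. Samples were irradiated 30 min on ice (320–400 nm, peak 365 nm) or left unirradiated. Capture was on streptavidin agarose for 1 h, with washes in lysis buffer or 2% SDS Tris buffer, then boiling, SDS-PAGE and silver staining.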

A further test addresses Casein kinase II (Homo sapiens, UniProt P19784+P67870+P68400). In words: Inhibition of CK2 using RRRADDSDDDDD as substrate after 30 mins by PKLight assay. The format is protein-complex assay.
The species named for a further test is Homo sapiens. The experiment in a line: Binding affinity to CK2 at 150 uM followed by UV irradiation for 30 mins with Wood's glass filtered medium pressure mercury arc light by silver staining based pull down assay. In short, it runs like this: as §1
Test [2] concerns Jurkat. The experiment in a line: Binding affinity to quercetin binding protein in human Jurkat cells at 150 uM followed by UV irradiation for 30 mins with Wood's glass filtered medium pressure mercury arc light after cell lysis by SDS-PAGE based pull down assay. In short, it runs like this: (§2)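 Jurkat cells were grown in RPMI with 10% FBS (about 15×10^6 cells) and treated 2 h with 150 μM BioQ in 3% aqueous DMSO. They were heat-shocked at 43 °C for 30 min, recovered 1 h at 37 °C, and UV-irradiated (320–400 nm, peak 365 nm, 30 min, 4 °C) before or after sonication lysis. Streptavidin-agarose capture ran 1 h. Beads were washed ≥3× with lysis buffer or 2% SDS Tris pH 7.4, boiled, run on 12% SDS-PAGE and silver-stained.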

Test [3] relates to Jurkat. In words: Binding affinity to quercetin binding protein in human Jurkat cells at 150 uM after 30 mins followed by denaturing wash by SDS-PAGE based pull down assay in presence of heat shock. The format is cell-based.
The target in test [4] is RuvB-like 2 (Homo sapiens) (UniProt Q9Y230). The experiment in a line: Binding affinity to RUVBL2 in human Jurkat cells at 150 uM followed by UV irradiation for 30 mins with Wood's glass filtered medium pressure mercury arc light after cell lysis measured after denaturing wash by SDS-PAGE based pull down assay. The essentials:
as §2

The target in test [5] is ATP synthase F(1) complex subunit alpha, mitochondrial (Homo sapiens) (UniProt P25705). In words: Binding affinity to ATP5A1 in human Jurkat cells at 150 uM followed by UV irradiation for 30 mins with Wood's glass filtered medium pressure mercury arc light after cell lysis measured after denaturing wash by SDS-PAGE based pull down assay. In short, it runs like this:
as §2

Test [6] concerns the target Heat shock protein HSP 90-alpha (Homo sapiens) (UniProt P07900). In words: Binding affinity to HSP90AA1 in human Jurkat cells at 150 uM followed by UV irradiation for 30 mins with Wood's glass filtered medium pressure mercury arc light prior to cell lysis measured after denaturing wash by SDS-PAGE based pull down assay. In short, it runs like this:
as §2

Test [7] concerns the target Heat shock-related 70 kDa protein 2 (Homo sapiens) (UniProt P54652). The experiment in a line: Binding affinity to HSPA2 in human Jurkat cells at 150 uM followed by UV irradiation for 30 mins with Wood's glass filtered medium pressure mercury arc light prior to cell lysis measured after denaturing wash by SDS-PAGE based pull down assay. In short, it runs like this: as §2

Test [8] has as its target RuvB-like 2 (Homo sapiens) (UniProt Q9Y230). In words: Binding affinity to RUVBL2 in human Jurkat cells at 150 uM followed by UV irradiation for 30 mins with Wood's glass filtered medium pressure mercury arc light prior to cell lysis measured after denaturing wash by SDS-PAGE based pull down assay. In short, it runs like this:
as §2

Test [9] concerns the target ATP synthase F(1) complex subunit beta, mitochondrial (Homo sapiens) (UniProt P06576). In words: Binding affinity to ATP5B in human Jurkat cells at 150 uM followed by UV irradiation for 30 mins with Wood's glass filtered medium pressure mercury arc light prior to cell lysis measured after denaturing wash by SDS-PAGE based pull down assay. The essentials: as §2
Test [10] addresses RuvB-like 2 (Homo sapiens) (UniProt Q9Y230). The experiment in a line: Binding affinity to RUVBL2 in human Jurkat cells at 150 uM followed by UV irradiation for 30 mins with Wood's glass filtered medium pressure mercury arc light prior to cell lysis measured after denaturing wash by LC-MS/MS based pull down assay. The essentials: (§3)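 Silver-stained bands from cells irradiated before lysis were excised, destained, reduced with 10 mM DTT, alkylated with 50 mM iodoacetamide and digested with trypsin overnight. Peptides were extracted in 1% TFA/50% acetonitrile. Nano-C18 LC used a 2–50% acetonitrile gradient with 0.1% formic acid over 50 min at 260 nL/min, followed by MS/MS identification.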

The target of test [11] is ATP synthase F(1) complex subunit beta, mitochondrial (Homo sapiens) (UniProt P06576). The experiment in a line: Binding affinity to ATP5B in human Jurkat cells at 150 uM followed by UV irradiation for 30 mins with Wood's glass filtered medium pressure mercury arc light prior to cell lysis measured after denaturing wash by LC-MS/MS based pull down assay. In short, it runs like this:
as §3

Active and inactive are the calls of the source. The calls are words filed in the database; no cut-off is given here.

What is called IC50 is the concentration needed to halve the response being measured. A lower IC50 goes with higher potency.

Chain of RuvB-like 2 (Homo sapiens) (Q9Y230 whole entry): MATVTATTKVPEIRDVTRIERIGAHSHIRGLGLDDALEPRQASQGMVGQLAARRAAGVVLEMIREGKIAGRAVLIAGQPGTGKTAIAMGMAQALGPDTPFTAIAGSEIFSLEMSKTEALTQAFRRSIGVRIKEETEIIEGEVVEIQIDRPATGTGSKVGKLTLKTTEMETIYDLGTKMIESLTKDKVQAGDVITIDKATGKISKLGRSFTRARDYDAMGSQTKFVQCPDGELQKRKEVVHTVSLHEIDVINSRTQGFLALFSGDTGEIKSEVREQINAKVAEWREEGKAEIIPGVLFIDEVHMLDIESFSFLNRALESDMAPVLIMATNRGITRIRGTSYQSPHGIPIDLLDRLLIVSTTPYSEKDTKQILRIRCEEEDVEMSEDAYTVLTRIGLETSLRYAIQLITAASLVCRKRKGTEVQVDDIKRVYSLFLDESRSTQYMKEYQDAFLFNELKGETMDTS
Chain of ATP synthase F(1) complex subunit beta, mitochondrial (Homo sapiens) (P06576 whole entry, one chain of several): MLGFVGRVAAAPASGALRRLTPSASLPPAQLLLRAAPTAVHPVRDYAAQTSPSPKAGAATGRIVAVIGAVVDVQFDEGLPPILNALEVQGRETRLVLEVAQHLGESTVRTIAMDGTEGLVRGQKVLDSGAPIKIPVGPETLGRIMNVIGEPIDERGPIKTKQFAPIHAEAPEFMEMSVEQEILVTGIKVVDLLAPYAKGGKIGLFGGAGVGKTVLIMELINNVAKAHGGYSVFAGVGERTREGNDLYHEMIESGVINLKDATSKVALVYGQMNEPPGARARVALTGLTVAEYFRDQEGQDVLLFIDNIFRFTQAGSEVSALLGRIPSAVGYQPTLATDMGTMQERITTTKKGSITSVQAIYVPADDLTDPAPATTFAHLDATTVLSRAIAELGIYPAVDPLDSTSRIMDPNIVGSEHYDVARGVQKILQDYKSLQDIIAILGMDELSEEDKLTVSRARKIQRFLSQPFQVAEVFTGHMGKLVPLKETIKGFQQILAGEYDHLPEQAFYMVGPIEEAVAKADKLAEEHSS
Chain of Heat shock-related 70 kDa protein 2 (Homo sapiens) (P54652 whole entry): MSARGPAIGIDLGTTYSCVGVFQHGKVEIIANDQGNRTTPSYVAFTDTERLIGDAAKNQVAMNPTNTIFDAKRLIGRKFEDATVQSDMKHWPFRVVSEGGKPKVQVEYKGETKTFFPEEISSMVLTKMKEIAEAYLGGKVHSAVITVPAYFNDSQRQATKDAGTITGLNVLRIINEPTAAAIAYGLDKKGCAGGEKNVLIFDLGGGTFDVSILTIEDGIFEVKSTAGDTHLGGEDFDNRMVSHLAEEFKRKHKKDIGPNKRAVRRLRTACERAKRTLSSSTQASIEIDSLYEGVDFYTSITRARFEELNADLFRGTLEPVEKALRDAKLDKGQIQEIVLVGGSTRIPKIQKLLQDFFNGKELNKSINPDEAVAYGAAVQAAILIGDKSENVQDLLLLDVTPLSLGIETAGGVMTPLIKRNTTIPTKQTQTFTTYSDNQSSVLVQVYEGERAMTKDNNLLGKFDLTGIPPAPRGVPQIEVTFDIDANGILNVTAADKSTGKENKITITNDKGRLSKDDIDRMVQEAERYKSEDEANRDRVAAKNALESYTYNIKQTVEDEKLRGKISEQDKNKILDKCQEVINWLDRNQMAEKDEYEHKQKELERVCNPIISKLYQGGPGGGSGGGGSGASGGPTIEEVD
Chain of Casein kinase II (P67870 whole entry): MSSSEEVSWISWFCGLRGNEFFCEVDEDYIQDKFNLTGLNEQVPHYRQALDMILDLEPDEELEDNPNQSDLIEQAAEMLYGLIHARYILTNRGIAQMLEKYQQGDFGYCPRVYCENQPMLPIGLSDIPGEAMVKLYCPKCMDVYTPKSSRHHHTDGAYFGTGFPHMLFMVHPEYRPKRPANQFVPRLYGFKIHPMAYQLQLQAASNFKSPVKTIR
Chain of Casein kinase II (P68400 whole entry): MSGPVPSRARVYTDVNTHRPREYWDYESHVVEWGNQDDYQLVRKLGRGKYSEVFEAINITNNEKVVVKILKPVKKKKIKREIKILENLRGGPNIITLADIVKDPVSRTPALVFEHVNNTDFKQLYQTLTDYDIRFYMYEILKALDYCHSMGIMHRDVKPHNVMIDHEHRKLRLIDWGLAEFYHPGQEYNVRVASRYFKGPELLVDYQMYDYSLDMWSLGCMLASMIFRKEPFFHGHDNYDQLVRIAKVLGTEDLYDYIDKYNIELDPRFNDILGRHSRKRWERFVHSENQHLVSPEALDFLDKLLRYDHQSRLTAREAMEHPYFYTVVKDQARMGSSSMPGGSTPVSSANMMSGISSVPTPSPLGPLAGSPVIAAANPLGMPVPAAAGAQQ
Chain of Casein kinase II (P19784 whole entry): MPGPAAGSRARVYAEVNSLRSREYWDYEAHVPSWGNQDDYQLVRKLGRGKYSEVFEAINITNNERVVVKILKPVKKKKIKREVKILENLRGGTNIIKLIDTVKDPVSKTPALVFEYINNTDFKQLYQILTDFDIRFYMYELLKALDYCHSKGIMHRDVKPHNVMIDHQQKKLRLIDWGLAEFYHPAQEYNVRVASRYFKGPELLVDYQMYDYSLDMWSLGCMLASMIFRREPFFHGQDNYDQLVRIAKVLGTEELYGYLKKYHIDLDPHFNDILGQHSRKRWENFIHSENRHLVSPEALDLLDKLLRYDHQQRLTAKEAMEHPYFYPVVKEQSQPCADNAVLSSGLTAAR
Chain of Casein kinase II subunit beta (Homo sapiens) (P67870 whole entry): as the sequence (P67870 whole entry) above
Chain of ATP synthase F(1) complex subunit alpha, mitochondrial (Homo sapiens) (P25705 whole entry, one chain of several): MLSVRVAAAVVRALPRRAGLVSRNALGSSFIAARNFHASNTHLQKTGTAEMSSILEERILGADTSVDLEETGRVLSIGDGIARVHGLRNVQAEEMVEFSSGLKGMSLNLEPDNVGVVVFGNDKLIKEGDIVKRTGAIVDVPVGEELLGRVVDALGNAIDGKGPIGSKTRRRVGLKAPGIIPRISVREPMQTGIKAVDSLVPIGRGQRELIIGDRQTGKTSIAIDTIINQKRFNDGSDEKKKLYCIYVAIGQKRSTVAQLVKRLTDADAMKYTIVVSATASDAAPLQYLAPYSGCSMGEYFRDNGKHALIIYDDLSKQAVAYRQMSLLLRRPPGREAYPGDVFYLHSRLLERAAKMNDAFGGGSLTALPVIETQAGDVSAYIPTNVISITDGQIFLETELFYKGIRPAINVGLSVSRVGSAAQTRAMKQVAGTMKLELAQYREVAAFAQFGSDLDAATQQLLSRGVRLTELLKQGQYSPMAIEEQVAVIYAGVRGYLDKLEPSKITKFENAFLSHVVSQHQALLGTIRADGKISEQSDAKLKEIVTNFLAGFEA

Consider `O=C(CCCC[C@@H]1SC[C@@H]2NC(=O)N[C@@H]21)NCCOCCOCCNC(=O)COc1cc(O)c2c(=O)c(O)c(-c3ccc(O)c(O)c3)oc2c1`, for which the outcome (in [1]; in the test on Jurkat [2]; in the test on Jurkat [3]; in test [4]; in [5]; in test [6]) was Active. Besides, the outcome in test [7], in test [8], in test [9], in test [10] and in test [11] was Active. Further, the IC50 at Casein kinase II was 3.2 µM. Also, in the test listed under Homo sapiens, the outcome was inactive.
